Measurements taken from ChEMBL document CHEMBL4831540, “Discovery of Aficamten (CK-274), a Next-Generation Cardiac Myosin Inhibitor for the Treatment of Hypertrophic Cardiomyopathy” (J Med Chem, 2021).
In brackets after ≈: the same amount, converted by molar mass.

What was measured:
[1] = (§1) Inhibition of full-length myosin ATPase activity in bovine cardiac myofibrils; type: subcellular, Bos taurus, Heart
Procedure, shortened: (§2)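 Bovine cardiac myofibril ATPase assay run at a calcium level giving 75% of maximal activity.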

[2] = Solubility of the compound at pH 6.8 by shake flask method; type: physicochemical; settings: buffer
Procedure, shortened: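 Shake-flask solubility at pH 6.8; solid form not characterized.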

[3] = Clearance in Sprague-Dawley rat at 1 mg/kg; settings: in vivo
[4] = Half life in Sprague-Dawley rat at 1 mg/kg; type: ADME, organism-based; settings: in vivo
Procedure, shortened: (§3)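 Rat PK with iv and po administration at 1 mg/kg. Clearance and half-life came from the iv arm, and bioavailability from the iv/po comparison.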

[5] = Plasma protein binding in rat plasma assessed as unbound concentration at 5 uM incubated for 6 hrs by HPLC analysis; type: ADME, cell-free
[6] = Plasma protein binding in rat assessed as unbound fraction; type: ADME, cell-free
[7] = Metabolic stability in rat liver microsomes assessed as intrinsic clearance measured upto 90mins by HPLC/MS/MS analysis; type: ADME, Microsome; settings: read-out: CLH
[8] = Metabolic stability in human liver microsomes assessed as intrinsic clearance measured upto 90mins by HPLC/MS/MS analysis; type: ADME, Microsome; settings: read-out: CLH
[9] = Bioavailability in Sprague-Dawley rat at 1 mg/kg, po or 1 mg/kg, iv; type: ADME, organism-based; settings: in vivo; procedure, shortened: as §3
[10] = Clearance in Sprague-Dawley rat at 1 mg/kg; type: ADME, organism-based; settings: in vivo; procedure, shortened: as §3
[11] = Plasma protein binding in human assessed as unbound fraction; type: ADME, cell-free
[12] = Unbound clearance in Sprague-Dawley rat at 0.5 mg/kg; type: ADME, organism-based; settings: in vivo
Procedure, shortened: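 Rat in vivo clearance at a 0.5 mg/kg dose was divided by the rat plasma free fraction to give unbound clearance.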

[13] = organism: Bos taurus; assay: as §1; type: subcellular; settings: Heart, Myofibril; procedure, shortened: as §2
[14] = Oral bioavailability in Sprague-Dawley rat at 2 mg/kg; type: ADME, organism-based; settings: in vivo
Procedure, shortened: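 Multi-species PK study in male animals, n = 3 per group (dog IV arm n = 2). Iv and oral dosing with plasma concentration–time profiles yielding Cmax, tmax, AUC0–t, CL, Vss, t1/2 and F.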

`Cn1cc(C(=O)N[C@@H]2CCc3cc(-c4noc(C5CCC5)n4)ccc32)cn1` showed an IC50 [1] of 3200 nM and a solubility thermodynamic [2] of 14 µM (≈ 5.09 µg/mL).
For `CCc1nc(-c2ccc3c(c2)CC[C@H]3NC(=O)c2cc(C)ncn2)no1`, the IC50 [1] was 1800 nM, the clearance [3] was 20 mL/min/kg and the half-life [4] was 5.9 h. For the same compound, the fraction unbound at 6 h, 5 µM [5] was 0.092, the fraction unbound [6] was 0.046 and the CLint scaled [7] was 24 mL/min/kg. It also gave a CLint scaled [8] of under 11 mL/min/kg, a bioavailability [9] of 26% and a clearance [10] of 20 mL/min/kg.
With `Cn1cc(C(=O)N[C@@H]2CCc3cc(-c4noc(C5CC5)n4)ccc32)cn1` the IC50 [1] was 2700 nM, the fraction unbound [6] was 0.042 and the fraction unbound [11] was 0.056. The solubility thermodynamic [2] was 33 µM (≈ 11.5 µg/mL).
In the case of `Cc1nc(-c2ccc3c(c2)CC[C@H]3NC(=O)c2cnn(C)c2)no1`, the IC50 [1] is reported as 4400 nM, the fraction unbound at 6 h, 5 µM [5] is reported as 0.065 and the fraction unbound [6] is reported as 0.065. For the same compound, the CLint scaled [7] was under 21 mL/min/kg, the CL free [12] was 32.3 mL/min/kg and the CLint scaled [8] was under 11 mL/min/kg. It also gave a fraction unbound [11] of 0.14 and a solubility thermodynamic [2] of 86 µM (≈ 27.8 µg/mL).
In the case of `CCc1nc(-c2ccc3c(c2)CCN3C(=O)OCc2ccccc2)no1`, the IC15 [13] is reported as 1300 nM and the IC50 [1] is reported as over 39000 nM.
Work on `Cc1cc(C(=O)N[C@@H]2CCc3cc(-c4noc(C5CC5)n4)ccc32)ccn1` yielded an IC50 [1] of 1900 nM, a clearance [3] of 3 mL/min/kg and a half-life [4] of 13.8 h. For the same compound, the fraction unbound at 6 h, 5 µM [5] was 0.049, the CLint scaled [7] was under 21 mL/min/kg and the CLint scaled [8] was under 11 mL/min/kg. It also gave a bioavailability [9] of 70% and a clearance [10] of 3 mL/min/kg.
Work on `CCc1nc(-c2ccc3c(c2)CC[C@H]3NC(=O)c2cn[nH]c2)no1` yielded an IC50 [1] of 1100 nM, a clearance [3] of 63 mL/min/kg and a half-life [4] of 1.4 h. For the same compound, the fraction unbound at 6 h, 5 µM [5] was 0.2, the fraction unbound [6] was 0.2 and the CLint scaled [7] was 66 mL/min/kg. The CLint scaled [8] was under 11 mL/min/kg, the bioavailability [9] was 10% and the clearance [10] was 63 mL/min/kg.
`CCc1nc(-c2ccc3c(c2)CCN3C(=O)COc2ccccc2)no1` gave an IC15 [13] of 900 nM and an IC50 [1] of 2700 nM.
`Cn1cc(C(=O)N[C@@H]2CCc3cc(-c4ncon4)ccc32)cn1` gave an IC50 [1] of over 39000 nM.
Work on `COCCc1nc(-c2ccc3c(c2)CC[C@H]3NC(=O)c2cnn(C)c2)no1` yielded an IC50 [1] of over 39000 nM.
Compound `Cn1nnc(C(=O)N[C@@H]2CCc3cc(-c4noc(C5CC5)n4)ccc32)n1` has an IC50 [1] of 1000 nM, a bioavailability [14] of 100% and a clearance [3] of 5 mL/min/kg. It also gave a half-life [4] of 17.8 h, a fraction unbound at 6 h, 5 µM [5] of 0.12 and a fraction unbound [6] of 0.077. The CLint scaled [7] was under 21 mL/min/kg, the CLint scaled [8] was under 11 mL/min/kg and the clearance [10] was 5 mL/min/kg.
`CC(C)c1nc(-c2ccc3c(c2)CC[C@H]3NC(=O)c2cnn(C)c2)no1` gave an IC50 [1] of 4100 nM.
Work on `CCc1nc(-c2ccc3c(c2)CC[C@H]3NC(=O)c2ocnc2C)no1` yielded an IC50 [1] of 800 nM, a clearance [3] of 40 mL/min/kg and a half-life [4] of 14.7 h. The fraction unbound at 6 h, 5 µM [5] was 0.1, the fraction unbound [6] was 0.051 and the CLint scaled [8] was under 11 mL/min/kg. The bioavailability [9] was 0% and the clearance [10] was 40 mL/min/kg.
Work on `CCc1nc(-c2ccc3c(c2)CCN3C(=O)CSc2ccccc2)no1` yielded an IC15 [13] of over 39000 nM and an IC50 [1] of over 39000 nM.
Work on `Cn1cc(C(=O)N[C@@H]2CCc3cc(-c4noc(C(F)F)n4)ccc32)cn1` yielded an IC50 [1] of 2400 nM, a fraction unbound at 6 h, 5 µM [5] of 0.024 and a fraction unbound [6] of 0.024. For the same compound, the CLint scaled [7] was under 21 mL/min/kg, the CLint scaled [8] was under 11 mL/min/kg and the fraction unbound [11] was 0.057. The solubility thermodynamic [2] was 37 µM (≈ 13.3 µg/mL).
For `Cc1nc(-c2ccc3c(c2)CCC3NC(=O)c2ccccc2)no1` (racemic), the IC50 [1] was 1900 nM, the fraction unbound at 6 h, 5 µM [5] was 0.043 and the CLint scaled [7] was over 124 mL/min/kg. For the same compound, the CLint scaled [8] was 24 mL/min/kg.
Work on `CCc1nc(-c2ccc3c(c2)CCC3NC(=O)c2ccccc2)no1` (racemic) yielded an IC50 [1] of 1000 nM, a fraction unbound at 6 h, 5 µM [5] of 0.023 and a CLint scaled [7] of over 124 mL/min/kg. It also gave a CLint scaled [8] of over 62 mL/min/kg.
Compound `Cc1nc(-c2ccc3c(c2)CC[C@@H]3NC(=O)c2cnn(C)c2)no1` has an IC50 [1] of over 39000 nM, a fraction unbound at 6 h, 5 µM [5] of 0.15 and a CLint scaled [7] of under 21 mL/min/kg. It also gave a CL free [12] of 395 mL/min/kg and a CLint scaled [8] of under 11 mL/min/kg.
In the case of `CCc1nc(-c2ccc3c(c2)CCN3C(=O)Cc2ccccc2)no1`, the IC15 [13] is reported as 3500 nM and the IC50 [1] is reported as 19100 nM.
